High-throughput results (PubChem)
IDH1 mut inh: IDH1 R132H (human) inhibition; O75874; inhibition, % at 10 µM; IDH1 R132H reductase, diaphorase/resazurin fluorescence, 60 min; 0.18% of 70,000 active; in the data active = inhibition above about 34%; inconclusive = no clear call, values can overlap the other calls; inactive = below about 11%;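 also: 0% = DMSO and 100% = no enzyme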
T cruzi growth-1: blocks T. cruzi growth in NIH3T3 culture; 5.9% of 77,000 active; T. cruzi beta-gal in NIH3T3, GalScreen luminescence, 90 h; inhibition, % at 8.34 µM;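 active = mean inhibition above about 93%, with at least 55% of replicates each passing it, limit read from the data, passing the limit was not always enough; inconclusive = only one of those two conditions holds; inactive = neither condition holds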
GASC1 inh: inhibitors of human demethylase GASC-1 KDM4C. Q9H3R0. GST-KDM4C 2-372, H3K9me3 peptide, LANCE TR-FRET. inhibition, % at 12.5 µM. 0.15% of 96,000 active. AID 720574;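 active = mean replicate inhibition above about 25%, with at least 55% of replicates also reaching it, limit read from the data, passing the limit was not always enough; inconclusive = only one of those two conditions met; inactive = neither condition met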
Target sequence (Q9H3R0 2-372 limits assumed): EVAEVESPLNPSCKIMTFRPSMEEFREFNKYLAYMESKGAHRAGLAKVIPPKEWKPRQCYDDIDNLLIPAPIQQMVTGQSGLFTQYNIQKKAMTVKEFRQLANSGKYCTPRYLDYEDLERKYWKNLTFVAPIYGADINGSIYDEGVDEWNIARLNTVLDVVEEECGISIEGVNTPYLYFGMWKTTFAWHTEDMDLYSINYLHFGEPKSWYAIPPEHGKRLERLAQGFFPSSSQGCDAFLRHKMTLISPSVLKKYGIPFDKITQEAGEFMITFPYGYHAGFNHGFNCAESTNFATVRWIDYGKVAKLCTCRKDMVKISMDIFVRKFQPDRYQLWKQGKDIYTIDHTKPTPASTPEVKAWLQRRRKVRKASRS
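Material: GST-tagged GASC-1 (JMJD2C) catalytic fragment, aa 2-372. Input: enzyme final amount 10 nM. Medium: HEPES buffer, pH 7.5, plus ascorbate. Reagent: H3K9me3 peptide substrate, Fe(II), 2-oxoglutarate. Doses: single dose. Times: reaction 30 min RT, detection step 1 h RT. Measured by: LANCE TR-FRET. Evaluation: Fall in 671/618 emission ratio as inhibition.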
T cruzi growth-2: blocks T. cruzi growth in NIH3T3 host cells; shares compounds with T cruzi growth-1; T. cruzi beta-gal in NIH3T3, GalScreen luminescence, 90 h; inhibition, % at 8.35 µM; 72% of 5,600 active; AID 651739;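 active = mean replicate inhibition above about 95% and at least 55% of replicates individually reaching it, limit read from the data; inconclusive = only one of the two criteria is met; inactive = neither criterion is met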
T cruzi growth-3: blocks T. cruzi growth in NIH3T3 host cells | T. cruzi beta-gal in NIH3T3, GalScreen luminescence, 90 h | 21% of 5,600 active | inhibition, % at 2.09 µM | shares compounds with T cruzi growth-1 | AID 651740;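 active = mean inhibition above about 95%, with at least 55% of replicates also reaching it, limit read from the data; inconclusive = meets just one of the two conditions; inactive = meets neither condition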;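 also: plate controls were neutral control median for no effect and positive control median for full effect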
3T3 cytotox: kills mouse NIH/3T3 fibroblasts | shares compounds with T cruzi growth-1 | NIH/3T3 viability, CellTiter-Glo ATP luminescence, 90 h | cytotoxicity (signal decrease), % at 8.35 µM | 14% of 5,600 active | AID 651742;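 active = mean signal decrease across replicates above about 35% based on untreated-well scatter, with enough replicates individually passing, limit read from the data; inconclusive = no rule stated though some were filed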;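 also: 0% = median of neutral control wells and 100% = median of positive control wells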
NIH3T3 tox 2: NIH/3T3 (mouse) viability loss | shares compounds with T cruzi growth-1 | NIH/3T3 viability, CellTiter-Glo ATP luminescence, 90 h | inhibition, % at 24.9 µM | 56% of 5,600 active | AID 651744;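 active = mean loss of cell viability signal at or above a set limit, and enough replicates individually reaching it; inconclusive = meets only the mean limit or only the replicate share; inactive = meets neither condition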;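 also: 0% = median of neutral control wells and 100% = median of positive control wells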
* hit, by the source's call; ? = inconclusive; nt = not tested or not shown. The full list was thinned out, with hits kept by preference.

SMILES	IDH1 mut inh	T cruzi growth-1	GASC1 inh	T cruzi growth-2	T cruzi growth-3	3T3 cytotox	NIH3T3 tox 2
Cc1cccc(S(=O)(=O)N2CCCCN3[C@H](CO)[C@@H](c4ccc(C#CC(C)C)cc4)[C@@H]3C2)c1	nt	118*	1	101*	98*	10	49*
C[C@@H]1CN([C@@H](C)CO)S(=O)(=O)c2ccc(C3=CCCC3)cc2O[C@H]1CN(C)C(=O)Cc1ccncc1	nt	98*	-1	80	15	-7	23
C[C@@H]1CCCCO[C@H](CN(C)C(=O)Nc2ccc3c(c2)OCO3)[C@H](C)CN([C@H](C)CO)C(=O)c2cc(NC(=O)Nc3ccc(F)cc3)ccc2O1	1	102*	-2	100*	64	-10	-4
COc1ccccc1-c1ccc2c(c1)[C@@H]1[C@@H](CCN1S(=O)(=O)c1ccccc1OC)[C@H](CO)N2	nt	26	-1	nt	nt	nt	nt
Cc1n[nH]c(C)c1Sc1nccc(-c2cccnc2)n1	0	nt	nt	nt	nt	nt	nt
COc1ccc(-c2c(C(F)(F)F)oc3cc(OCC(=O)Nc4ccc(C)cc4)ccc3c2=O)cc1OC	0	nt	nt	nt	nt	nt	nt
O=C(CSc1nnc(-c2ccc(Br)cc2)o1)Nc1ccccc1Cl	1	nt	nt	nt	nt	nt	nt
O=C(c1cnccn1)N1CC[C@@H]2[C@H](CO)Nc3ccc(-c4ccccc4F)cc3[C@@H]21	nt	97	0	nt	nt	nt	nt
COc1ccc(CCNC(=O)C(=O)c2c(C)[nH]c3ccccc23)cc1OC	-1	nt	nt	nt	nt	nt	nt
COc1ccc(S(=O)(=O)N(C)C[C@@H]2OCCCC[C@H](C)Oc3ccc(NC(=O)Nc4ccc5c(c4)OCO5)cc3C(=O)N([C@H](C)CO)C[C@H]2C)cc1	2	40	17	nt	nt	nt	nt
C[C@H]1CN([C@@H](C)CO)S(=O)(=O)c2ccc(/C=C/c3ccccc3)cc2O[C@H]1CN(C)C(=O)NC1CCCCC1	-2	128*	12	101*	89	-1	49*
CCCC#Cc1ccc2c(c1)O[C@@H](CN(C)Cc1cncnc1)[C@H](C)CN([C@@H](C)CO)S2(=O)=O	-1	48	-1	nt	nt	nt	nt
Cc1ccccc1S(=O)(=O)NCC[C@H]1CC[C@H](NS(=O)(=O)c2ccccc2C)[C@@H](CO)O1	0	-63	0	nt	nt	nt	nt
C[C@@H]1CCCCO[C@@H](CN(C)Cc2ccccc2)[C@@H](C)CN([C@H](C)CO)C(=O)c2cc(NS(C)(=O)=O)ccc2O1	1	14	1	nt	nt	nt	nt
N#Cc1ccccc1CSc1nnc(-c2ccccc2)n1-c1ccccc1	0	nt	nt	nt	nt	nt	nt
C/C=C/c1ccc2c(c1)O[C@@H](CN(C)C(=O)Nc1cccc(F)c1)[C@@H](C)CN([C@H](C)CO)S2(=O)=O	0	66	-1	nt	nt	nt	nt
C[C@H](CO)N1C[C@H](C)[C@@H](CN(C)S(=O)(=O)c2ccc(Cl)cc2)Oc2c(NC(=O)CCCCCC(=O)Nc3ccccc3N)cccc2C1=O	nt	103*	-1	109*	88	-5	2
Cc1nn(Cc2cccc(C(=O)NCc3ccccn3)c2)c(C)c1Cl	-1	nt	nt	nt	nt	nt	nt
O=C(Nc1ccc(C(F)(F)F)cc1)Nc1ccc2c(c1)[C@@H]1C[C@H](CC(=O)N3CCc4ccccc4C3)O[C@@H](CO)[C@@H]1O2	0	153*	9	103*	114*	13	19
COc1ccc(CN(C)C[C@@H]2OCCCC[C@@H](C)Oc3ccc(NC(=O)Nc4ccc(C(F)(F)F)cc4)cc3C(=O)N([C@H](C)CO)C[C@@H]2C)cc1	nt	?	nt	97*	108*	7	29*
C[C@H]1CN([C@@H](C)CO)C(=O)Cc2cc(NC(=O)Nc3cccc4ccccc34)ccc2O[C@H]1CN(C)Cc1ccc(Oc2ccccc2)cc1	0	60	-2	nt	nt	nt	nt
Cc1ccc(S(=O)(=O)N(C)C[C@H]2Oc3cc(C4=CCCC4)ccc3S(=O)(=O)N([C@@H](C)CO)C[C@H]2C)cc1	-1	nt	-1	nt	nt	nt	nt
COc1ccc(-c2ccc(CCC(=O)O)n2-c2ccc(Br)cc2)cc1	1	nt	nt	nt	nt	nt	nt
COc1ccc(S(=O)(=O)N(C)C[C@@H]2OCCCC[C@@H](C)Oc3ccc(NS(=O)(=O)c4ccccc4)cc3C(=O)N([C@H](C)CO)C[C@H]2C)cc1	0	106*	7	109*	55	7	4
O=C(C1CCCC1)N1CCCCN2[C@@H](CO)[C@H](c3ccc(C#CC4CC4)cc3)[C@@H]2C1	nt	121*	nt	110*	65	40*	82*
SMILES	IDH1 mut inh	T cruzi growth-1	GASC1 inh	T cruzi growth-2	T cruzi growth-3	3T3 cytotox	NIH3T3 tox 2
CS(=O)(=O)Nc1ccc2c(c1)[C@H]1C[C@H](CC(=O)NCc3ccncc3)O[C@H](CO)[C@H]1O2	0	-38	-2	nt	nt	nt	nt
COc1ccc(S(=O)(=O)N(C)C[C@H]2OCCCC[C@@H](C)Oc3ccc(NC(=O)Nc4ccccc4)cc3C(=O)N([C@@H](C)CO)C[C@@H]2C)cc1	nt	100*	-2	112*	1	8	?
C[C@@H]1CN([C@@H](C)CO)S(=O)(=O)c2ccc(C3=CCCCC3)cc2O[C@@H]1CN(C)C(=O)C1CCCCC1	nt	119*	9	105*	93	34	106*
CC(C)Cc1ccc(S(=O)(=O)N2c3cc(F)ccc3CCC2C)cc1 (stereo unspecified)	-1	nt	nt	nt	nt	nt	nt
C[C@H](CO)N1C[C@H](C)[C@H](CN(C)Cc2ccccc2F)Oc2cc(C#CCN(C)C)ccc2S1(=O)=O	-2	82	-1	nt	nt	nt	nt
C[C@@H]1CCCCO[C@H](CN(C)S(=O)(=O)c2ccc(Cl)cc2)[C@H](C)CN([C@@H](C)CO)C(=O)c2cc(NS(=O)(=O)c3ccccc3)ccc2O1	nt	nt	0	nt	nt	nt	nt
Cc1cc(I)cnc1NC(=S)NC(=O)c1ccco1	2	nt	nt	nt	nt	nt	nt
COc1ccc2c(c1)cc(C)c1nnc(SCC(=O)Nc3cccc(C(C)=O)c3)n12	-1	nt	nt	nt	nt	nt	nt
COc1ccc2c3c(n(C)c2c1)[C@H](CO)N(C(=O)CN(C)C)CC31CCN(Cc2nccs2)CC1	nt	nt	2	nt	nt	nt	nt
C[C@@H]1CN([C@@H](C)CO)C(=O)Cc2cc(NC(=O)Nc3ccc(F)cc3)ccc2O[C@H]1CN(C)S(=O)(=O)c1ccc(F)cc1	-1	8	0	nt	nt	nt	nt
C[C@@H]1CN([C@H](C)CO)C(=O)CCCn2cc(nn2)CO[C@@H]1CN(C)C(=O)c1ccc(N2CCN(C)CC2)cc1	2	120*	3	-38	-60	-12	-15
CCC(=O)Nc1ccc2c(c1)OC[C@@H](C)N(C(=O)C1CC1)C[C@H](C)[C@H](OC)CN(C)C2=O	nt	nt	1	nt	nt	nt	nt
CCc1ccccc1NC(=O)CN(C)S(=O)(=O)c1c(C)cc(C)cc1C	-1	nt	nt	nt	nt	nt	nt
CO[C@@H](CN(C)S(=O)(=O)c1cccc(Cl)c1)[C@@H](C)CN([C@@H](C)CO)S(=O)(=O)c1ccc(Cl)cc1	0	104*	-2	98*	59	?	67*
O=S1(=O)NC(=NCCOCc2ccc(Cl)cc2)c2ccccc21	0	nt	nt	nt	nt	nt	nt
